Data published in the RNAGym collection of RNA variant scans (doi:10.1126/science.aae0568).
This sample holds only a part of the variants without activity.

B1: tRNA (parent)
chain: GUUCCGUUGGCGUAAUGGUAACGCGUCUCCCUCCUAAGGAGAAGACUGCGGGUUCGAGUCCCGUACGGAACG

Variants of: B1
Experiment: yeast fitness relative to wild type (ratio to wild type); higher = fitter; tRNA-Arg(CCU), competitive growth, 37 C, YPD
Outline: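 Amplicons of the tRNA-Arg(CCU) gene were sequenced, 100-nucleotide paired-end, from the start population and from each end population of a pooled yeast competition. The competition, in six parallel replicates, lasted 24 hours in YPD at 37°C. Fitness relative to wild type was calculated from changes in genotype frequencies. Genotypes had to have ≥ 100 starting reads, and estimates < 0.5 were set to 0.5.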
For A21U C55U, the yeast fitness was 0.607.
For A21U C30G C34U G52A A65C A69U, the yeast fitness was ≤ 0.5.
For A21U U32A, the yeast fitness was 0.643.
In the case of A21U U32G, the yeast fitness is reported as 0.808.
For A21U C22U C49A, the yeast fitness was 0.56.
Work on A21G G67U yielded a yeast fitness of 0.87.
Variant A21U C60U has a yeast fitness of 0.584.
A21U showed a yeast fitness of 0.861.
With C22A A37C A65G C66U the yeast fitness was ≤ 0.5.
For A21U C33G G58A C66U, the yeast fitness was ≤ 0.5.
In the case of A21G U54A C62U A65G G68A, the yeast fitness is reported as ≤ 0.5.
In the case of A21U C24A A45U C62A A69C, the yeast fitness is reported as ≤ 0.5.
Work on A21U A42C yielded a yeast fitness of 0.741.
A21G G41C A69U showed a yeast fitness of 0.682.
For A21G U35A A43U U59C, the yeast fitness was ≤ 0.5.
With A21G G25C C29A G58A the yeast fitness was 0.54.
With A21G U47A G48A A65U the yeast fitness was ≤ 0.5.
In the case of A21U C22U G39A C46U C62U, the yeast fitness is reported as ≤ 0.5.
For A21U G52C C61U, the yeast fitness was ≤ 0.5.
For A21U G38C A65C, the yeast fitness was ≤ 0.5.
In the case of A21U A42G C55U, the yeast fitness is reported as 0.601.
Variant A21G U47C A65C has a yeast fitness of 0.63.
With A21U A36G A43U U64A the yeast fitness was ≤ 0.5.
In the case of A21U C22U C30G C55A, the yeast fitness is reported as ≤ 0.5.
With A21U A36G A40C A69U the yeast fitness was ≤ 0.5.
Variant A21U U28G has a yeast fitness of 0.659.
For A21G G52A A57U G67C, the yeast fitness was ≤ 0.5.
With A21U C34G G68A the yeast fitness was ≤ 0.5.
For C22A A37G C60G U64G, the yeast fitness was ≤ 0.5.
Work on C22A A40G yielded a yeast fitness of 0.671.
For A21U A42G C60A, the yeast fitness was ≤ 0.5.
In the case of A21U C46A C62U C66U, the yeast fitness is reported as ≤ 0.5.
In the case of A21U C27G A40G, the yeast fitness is reported as ≤ 0.5.
For A21U U53A A65C G67A, the yeast fitness was 0.682.
In the case of A21G G56U G58C A69U, the yeast fitness is reported as ≤ 0.5.
For A21U C62A G67A A69G, the yeast fitness was ≤ 0.5.
For A21U U32G U59C, the yeast fitness was 0.732.
With A21U A37U A65C the yeast fitness was 0.672.
In the case of A21U G56C, the yeast fitness is reported as 0.579.
Work on A21U A37U A43C C61U A70G yielded a yeast fitness of 0.517.
For A21U C29G C31G A43U, the yeast fitness was 0.574.
A21U C34U U35A G39A showed a yeast fitness of 0.594.
In the case of A21G G39C, the yeast fitness is reported as 0.732.
In the case of A21G G41C A45U, the yeast fitness is reported as 0.546.
For A21G G39A G44C, the yeast fitness was ≤ 0.5.
With A21U G58A the yeast fitness was 0.721.
Work on A21U C31A G39C C61A yielded a yeast fitness of 0.579.
With A21U C22G C31U U54A C55U the yeast fitness was ≤ 0.5.
In the case of A21G G38C G68C, the yeast fitness is reported as ≤ 0.5.
In the case of A21U C22U G48A A57U, the yeast fitness is reported as ≤ 0.5.
With A21U U26A A70C the yeast fitness was ≤ 0.5.
For A21U C55G G68A A70C, the yeast fitness was ≤ 0.5.
With A21G G68A the yeast fitness was 1.01.
For A21U U35A A65C, the yeast fitness was ≤ 0.5.
With A21U C55U C62G the yeast fitness was ≤ 0.5.
For A21U C22U C49A G67A, the yeast fitness was ≤ 0.5.
With A21G G39A G63A A70G the yeast fitness was 0.619.
With A21U C29G A57U A65C the yeast fitness was ≤ 0.5.
For A21U C27G A45C, the yeast fitness was ≤ 0.5.
Work on A21U C24U G56A yielded a yeast fitness of 0.635.
In the case of A21G G25C A69C, the yeast fitness is reported as 0.744.
In the case of A21U C24U C66U, the yeast fitness is reported as ≤ 0.5.
Work on A21U C33U A57U U59C yielded a yeast fitness of 0.639.
For A21U G48C G63A, the yeast fitness was ≤ 0.5.
A21U G25A A69C gave a yeast fitness of 0.605.
Work on C22A A37C yielded a yeast fitness of 0.641.
For C22A A37G, the yeast fitness was 0.823.
With A21G U28A C30U the yeast fitness was ≤ 0.5.
Variant A21G G39C A42C has a yeast fitness of 0.563.
With A21U A70G the yeast fitness was 0.786.
For A21U A40G C49G, the yeast fitness was ≤ 0.5.
With A21G U53G the yeast fitness was 0.647.
For A21U C29G C49G A70U, the yeast fitness was ≤ 0.5.
With A21U C62A the yeast fitness was 0.613.
For A21U C62U, the yeast fitness was 0.716.
In the case of C22A A37C G56C, the yeast fitness is reported as ≤ 0.5.
In the case of A21U C33A C34G G51C, the yeast fitness is reported as ≤ 0.5.
For A21G G48C C61G C62A C66U, the yeast fitness was ≤ 0.5.
A21U G25A C33U A57U U59C gave a yeast fitness of 0.562.
In the case of A21G U26C C29U G56C A69U, the yeast fitness is reported as ≤ 0.5.
A21U A69G gave a yeast fitness of 0.826.
In the case of A21U A69U, the yeast fitness is reported as 0.686.
For A21U C31A G39C C62G G68A, the yeast fitness was ≤ 0.5.
For A21U U32G C55A U59C, the yeast fitness was ≤ 0.5.
In the case of A21U U28G U59G, the yeast fitness is reported as 0.609.
With A21U A40C G56A the yeast fitness was ≤ 0.5.
A21U A43C A45U C49G C61U gave a yeast fitness of 0.56.
With A21U U35A the yeast fitness was 0.584.
In the case of A21U C30U U32A, the yeast fitness is reported as ≤ 0.5.
With A21U U54C C55G C60A C61G C66G the yeast fitness was ≤ 0.5.
For A21U C22U C55U, the yeast fitness was ≤ 0.5.
In the case of A21U A57U G68C, the yeast fitness is reported as ≤ 0.5.
A21U A45G C62G showed a yeast fitness of 0.996.
In the case of A21G U32G G41C, the yeast fitness is reported as ≤ 0.5.
In the case of A21U G56A G67U A69C, the yeast fitness is reported as ≤ 0.5.
In the case of A21U U26A U54A G63C A65C, the yeast fitness is reported as 0.554.
In the case of A21U G56A G67A, the yeast fitness is reported as ≤ 0.5.
With A21U A57U C61G the yeast fitness was ≤ 0.5.
For A21U A36C G38C, the yeast fitness was ≤ 0.5.
In the case of A21U C22U U32A G39A G51A A65U, the yeast fitness is reported as ≤ 0.5.
In the case of A21U C30U G39C A43G C46G U54A C62G, the yeast fitness is reported as ≤ 0.5.
A21U G41C showed a yeast fitness of 0.715.
For A21U G41A, the yeast fitness was 0.727.
For A21U C34G G39A C55U C61G, the yeast fitness was ≤ 0.5.
For A21U C27G C33U C34A C61U, the yeast fitness was ≤ 0.5.
In the case of A21U C24A A43C G48A A69C, the yeast fitness is reported as ≤ 0.5.
With A21U A43U G63A the yeast fitness was ≤ 0.5.
For A21U C27G C30A G67A, the yeast fitness was ≤ 0.5.
A21U G41C A43C U54G A69C gave a yeast fitness of 0.551.
With A21U C29G U35G G41C the yeast fitness was ≤ 0.5.
With A21U U26C the yeast fitness was 0.657.
A21U C46A showed a yeast fitness of 0.767.
For A21U C46U, the yeast fitness was 0.86.
For A21U A40C U59C C62U G67U, the yeast fitness was ≤ 0.5.
In the case of A21U C22A G38C A45U, the yeast fitness is reported as ≤ 0.5.
With A21U C22U A37G G44A A45C C46A C55U U59G U64C the yeast fitness was ≤ 0.5.
In the case of A21U C30U U32A G63C, the yeast fitness is reported as ≤ 0.5.
In the case of A21U C34G G39A A57G C61U, the yeast fitness is reported as ≤ 0.5.
For A21G U26G G51C, the yeast fitness was ≤ 0.5.
With A21U A36G U47C U59A the yeast fitness was 0.729.
Variant A21U A37U A45C G51A G67A has a yeast fitness of 0.67.
With A21U C24U C27A A37C A40U the yeast fitness was ≤ 0.5.
In the case of A21U C34G C60G, the yeast fitness is reported as ≤ 0.5.
Work on A21U A40U A69C yielded a yeast fitness of 0.574.
With A21U C22G C55A the yeast fitness was ≤ 0.5.
With A21U U26A C30G A36C A57G the yeast fitness was ≤ 0.5.
Work on A21U G25A G68U yielded a yeast fitness of 0.547.
A21G G39U C62U gave a yeast fitness of 0.527.
A21U A36G A45C gave a yeast fitness of 0.581.
Work on A21G G39C C46A yielded a yeast fitness of 0.881.
In the case of A21G U53A A57U, the yeast fitness is reported as 0.516.
Variant A21U G23C C24U has a yeast fitness of 0.658.
For A21U C29U A37U C66U, the yeast fitness was ≤ 0.5.
Work on A21G G58C A65U yielded a yeast fitness of 1.18.
With A21U U54A the yeast fitness was 0.533.
Work on A21U G39C U47A yielded a yeast fitness of 0.512.
A21U C66G gave a yeast fitness of 0.513.
With A21U C27A the yeast fitness was 0.583.
A21G G50A C55U showed a yeast fitness of 0.533.
A21U U28C C31U gave a yeast fitness of 0.637.
In the case of A21U U35A G44A, the yeast fitness is reported as ≤ 0.5.
With A21U C49A the yeast fitness was ≤ 0.5.
In the case of A21U G48A A57U, the yeast fitness is reported as 0.714.
Variant A21U C33U has a yeast fitness of 0.732.
A21U C33G gave a yeast fitness of 0.731.
A21G U35C G63C gave a yeast fitness of 0.536.
With A21U C55U G56A the yeast fitness was 0.567.
In the case of A21U C31U G52A A69G, the yeast fitness is reported as 0.706.
Work on A21U U26G G50C yielded a yeast fitness of 0.586.
For A21U U28A A42C C49G C62U, the yeast fitness was ≤ 0.5.
For A21G G51U G58A, the yeast fitness was 0.777.
Work on A21G U53C A57C A69U yielded a yeast fitness of 0.597.
For A21U C33A G39C G41C G44C A69C, the yeast fitness was ≤ 0.5.
For A21U C24A C30A C31G A43U U54G C62G, the yeast fitness was ≤ 0.5.
In the case of A21U C33U U59A, the yeast fitness is reported as ≤ 0.5.
A21U C31U G52A showed a yeast fitness of 0.602.
With A21U C31G C33G C60A the yeast fitness was 0.543.
For A21G G23A C31U G63C A69U, the yeast fitness was ≤ 0.5.
For A21U G23A U64C G67A, the yeast fitness was 0.568.
With A21U C22U U32A C49G the yeast fitness was ≤ 0.5.
A21U A40C G58C A65C C66G showed a yeast fitness of 0.523.
A21U A36U showed a yeast fitness of 0.592.
In the case of A21G U32C U59G C66U A70C, the yeast fitness is reported as 0.703.
Work on C22A A36U yielded a yeast fitness of 0.586.
For A21U C29U A69G, the yeast fitness was ≤ 0.5.
For A21U C24U C27A A37C A40U C49G, the yeast fitness was ≤ 0.5.
In the case of A21U G63C, the yeast fitness is reported as 0.633.
